Test results from ChEMBL document CHEMBL4665847, “Understanding the Metabolism of Proteolysis Targeting Chimeras (PROTACs): The Next Step toward Pharmaceutical Applications” (J Med Chem, 2020).

What was measured:
[1] = Metabolic stability in cryopreserved human hepatocytes assessed as amide hydrolysis at 1 uM incubated for 4 hrs; format: ADME, cell-based, Hepatocyte
[2] = Metabolic stability in cryopreserved human hepatocytes assessed as O-dealkylation at 1 uM incubated for 4 hrs; format: ADME, cell-based, Hepatocyte
[3] = Metabolic stability in cryopreserved human hepatocytes assessed as aliphatic hydroxylation at 1 uM incubated for 4 hrs; format: ADME, cell-based, Hepatocyte
[4] = Metabolic stability in cryopreserved human hepatocytes assessed as N-dealkylation at 1 uM incubated for 4 hrs; format: ADME, cell-based, Hepatocyte
[5] = Metabolic stability in cryopreserved human hepatocytes assessed as aromatic hydroxylation at 1 uM incubated for 4 hrs; format: ADME, cell-based, Hepatocyte
[6] = Metabolic stability in cryopreserved human hepatocytes assessed as aliphatic carbonylation at 1 uM incubated for 4 hrs; format: ADME, cell-based, Hepatocyte
[7] = Metabolic stability in cryopreserved human hepatocytes assessed as dehydrogenation at 1 uM incubated for 4 hrs; format: ADME, cell-based, Hepatocyte
[8] = Metabolic stability in cryopreserved human hepatocytes assessed as glucuronidation at 1 uM incubated for 4 hrs; format: ADME, cell-based, Hepatocyte
[9] = target: T1, Aldehyde oxidase (Homo sapiens, UniProt Q06278); assay: Metabolic stability in human liver cytosol assessed as AOX1 mediated drug metabolism by measuring hydroxylation at 1 uM incubated up to 90 mins in absence of hydralazine by LC-MS/MS analysis; format: ADME, subcellular; details: 1.5 h
T1 sequence (Q06278 whole entry): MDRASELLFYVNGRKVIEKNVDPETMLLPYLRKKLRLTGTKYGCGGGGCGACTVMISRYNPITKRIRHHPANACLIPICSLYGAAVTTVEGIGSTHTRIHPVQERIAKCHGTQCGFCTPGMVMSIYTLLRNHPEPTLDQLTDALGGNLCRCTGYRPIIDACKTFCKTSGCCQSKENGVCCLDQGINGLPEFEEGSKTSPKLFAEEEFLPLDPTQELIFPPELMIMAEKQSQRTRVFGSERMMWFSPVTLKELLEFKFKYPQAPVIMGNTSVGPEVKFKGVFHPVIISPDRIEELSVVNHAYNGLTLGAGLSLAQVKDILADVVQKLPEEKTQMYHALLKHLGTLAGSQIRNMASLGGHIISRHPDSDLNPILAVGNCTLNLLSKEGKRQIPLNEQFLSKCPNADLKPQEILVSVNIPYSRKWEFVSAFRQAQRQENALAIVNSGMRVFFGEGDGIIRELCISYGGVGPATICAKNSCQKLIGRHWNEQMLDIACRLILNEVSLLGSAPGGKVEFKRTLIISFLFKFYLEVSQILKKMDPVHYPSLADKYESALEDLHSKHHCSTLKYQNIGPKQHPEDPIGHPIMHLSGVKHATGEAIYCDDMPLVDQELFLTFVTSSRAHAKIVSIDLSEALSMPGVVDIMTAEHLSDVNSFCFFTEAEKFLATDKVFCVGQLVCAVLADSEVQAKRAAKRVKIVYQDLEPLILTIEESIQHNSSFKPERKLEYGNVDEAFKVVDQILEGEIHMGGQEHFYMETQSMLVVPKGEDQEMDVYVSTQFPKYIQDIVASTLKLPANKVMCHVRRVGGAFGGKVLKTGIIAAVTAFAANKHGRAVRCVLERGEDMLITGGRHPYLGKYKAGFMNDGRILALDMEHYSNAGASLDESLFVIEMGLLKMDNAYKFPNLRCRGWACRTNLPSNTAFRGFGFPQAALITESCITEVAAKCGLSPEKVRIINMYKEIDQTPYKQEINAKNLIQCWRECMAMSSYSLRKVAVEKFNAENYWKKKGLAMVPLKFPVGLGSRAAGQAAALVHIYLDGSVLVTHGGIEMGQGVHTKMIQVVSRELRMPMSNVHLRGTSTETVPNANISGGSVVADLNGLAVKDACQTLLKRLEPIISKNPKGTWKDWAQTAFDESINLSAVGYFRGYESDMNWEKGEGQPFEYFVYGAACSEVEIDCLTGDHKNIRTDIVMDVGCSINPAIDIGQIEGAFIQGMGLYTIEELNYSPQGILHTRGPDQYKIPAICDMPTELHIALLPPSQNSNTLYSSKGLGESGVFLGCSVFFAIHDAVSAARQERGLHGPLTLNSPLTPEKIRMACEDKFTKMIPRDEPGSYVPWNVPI

[10] = target: T1, Aldehyde oxidase; assay: Metabolic stability in human liver cytosol assessed as AOX1 mediated drug metabolism by measuring amide hydrolysis at 1 uM incubated up to 90 mins in presence of hydralazine by LC-MS/MS analysis; format: ADME, subcellular; details: 1.5 h
[11] = Stability of the compound in PBS/ACN assessed as compound degradation at 10 uM measured after 3 hrs by LC-MS analysis; format: physicochemical; details: buffer
Summary of the method: (§1)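 Nonenzymatic stability: 10 mM DMSO stock diluted to 10 μM in PBS, PBS/ACN (1:1), or DMSO; PBS/ACN-DMSO variant dried under nitrogen at 40 °C and redissolved in DMSO. Solutions kept in LC autosampler at 37 °C for 12 h; LC-MS injections at 0, 3, 6 and 12 h tracking remaining parent.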

[12] = Stability of compound in DMSO at 10 uM incubated for 12 hrs by LC-MS analysis; format: physicochemical; summary of the method: as §1
[13] = Stability of compound in PBS/ACN-DMSO assessed as compound degradation at 10 uM measured after 3 hrs by LC-MS analysis; format: physicochemical; details: read-out: Drug degradation; summary of the method: as §1
[14] = Stability of the compound in PBS at pH 7.4 assessed as compound degradation at 10 uM incubated for 12 hrs by LC-MS analysis; format: physicochemical; details: buffer, pH 7.4, 12 h; summary of the method: as §1

SMILES	Drug metabolism [1]	Drug metabolism [2]	Drug metabolism [3]	Drug metabolism [4]	other results
O=C(COc1cccc2c1C(=O)N(C1CCC(=O)NC1=O)C2=O)NCCOCCOCCNC(=O)COc1c(-c2csc(N3CCOCC3)n2)ccc(F)c1F (configuration not stated)	Metabolite_Detected	Metabolite_Detected	Metabolite_Detected		
Cc1ncsc1-c1ccc([C@H](C)NC(=O)[C@@H]2C[C@@H](O)CN2C(=O)[C@@H](N)C(C)(C)C)cc1			Metabolite_Detected	Metabolite_Detected	Drug metabolism [5]: Metabolite_Detected; Drug metabolism [6]: Metabolite_Detected
O=C(COc1c(-c2csc(N3CCOCC3)n2)ccc(F)c1F)NCCOCCOCCNc1cccc2c1C(=O)N(C1CCC(=O)NC1=O)C2=O (configuration not stated)	Metabolite_Detected	Metabolite_Detected		Metabolite_Detected	
O=C(COc1c(-c2csc(N3CCOCC3)n2)ccc(F)c1F)NCCCCCCCCNc1cccc2c1C(=O)N(C1CCC(=O)NC1=O)C2=O (configuration not stated)	Metabolite_Detected	Metabolite_Detected	Metabolite_Detected	Metabolite_Detected	
Cc1ncsc1-c1ccc([C@H](C)NC(=O)[C@@H]2C[C@@H](O)CN2C(=O)[C@@H](NC(=O)CCCCNC(=O)COc2c(-c3csc(N4CCOCC4)n3)ccc(F)c2F)C(C)(C)C)cc1					Drug metabolism [9]: Metabolite_Detected; Drug metabolism [10]: Metabolite_Detected
Cc1sc2c(c1C)C(c1ccc(Cl)cc1)=N[C@@H](CC(=O)O)c1nnc(C)n1-2			Metabolite_Detected		
Cc1ncsc1-c1ccc([C@H](C)NC(=O)[C@@H]2C[C@@H](O)CN2C(=O)[C@@H](NC(=O)CCCCN(C)C(=O)COc2c(-c3csc(N4CCOCC4)n3)ccc(F)c2F)C(C)(C)C)cc1					Drug metabolism [9]: Metabolite_Detected; Drug metabolism [10]: Metabolite_Detected
O=C(COc1cccc2c1C(=O)N(C1CCC(=O)NC1=O)C2=O)NCCCCCCCCNC(=O)COc1c(-c2csc(N3CCOCC3)n2)ccc(F)c1F (configuration not stated)	Metabolite_Detected	Metabolite_Detected		Metabolite_Detected	
Cc1sc2c(c1C)C(c1ccc(Cl)cc1)=N[C@@H](CC(=O)NCCCCNC(=O)COc1cccc3c1C(=O)N(C1CCC(=O)NC1=O)C3=O)c1nnc(C)n1-2 (some centres not stated)					Stabilty [11]: Unstable; Stabilty [12]: Stable; degraded at 3 h, 10 µM [13]: 10%; Stabilty [14]: Unstable
Oc1c(-c2csc(N3CCOCC3)n2)ccc(F)c1F		Metabolite_Detected	Metabolite_Detected		Drug metabolism [8]: Metabolite_Detected

Continued, in another order:

Drug metabolism [1]	Drug metabolism [2]	Drug metabolism [3]	Drug metabolism [4]	SMILES	other results
Metabolite_Detected	Metabolite_Detected			Cc1ncsc1-c1ccc([C@H](C)NC(=O)[C@@H]2C[C@@H](O)CN2C(=O)[C@@H](NC(=O)COCCOCCNC(=O)COc2c(-c3csc(N4CCOCC4)n3)ccc(F)c2F)C(C)(C)C)cc1	Drug metabolism [7]: Metabolite_Detected; Drug metabolism [8]: Metabolite_Detected
Metabolite_Detected				Nc1cccc2c1C(=O)N(C1CCC(=O)NC1=O)C2=O (configuration not stated) [POMALIDOMIDE]	
		Metabolite_Detected	Metabolite_Detected	Cc1sc2c(c1C)C(c1ccc(Cl)cc1)=N[C@@H](CC(=O)NCCCCCCCCNc1cccc3c1C(=O)N(C1CCC(=O)NC1=O)C3=O)c1nnc(C)n1-2 (some centres not stated)	Drug metabolism [7]: Metabolite_Detected
